Experimental data pooled from the literature.
Compare with care: the assays were run in different laboratories. pKi: −log10 of the molar value.
ADH1 W55R: ADH1 (Saccharomyces cerevisiae, UniProt P00330, W55R)
lecA: PA-I galactophilic lectin (lecA, Pseudomonas aeruginosa, UniProt Q05097)
Chymotrypsinogen A: Chymotrypsinogen A (Bos taurus, UniProt P00766)

OCC(F)(F)F
pKi (ADH1 W55R; enzyme activity; inhibitor): 1.13

[N-]=[N+]=NCCCCC(=O)Nc1ccc(S[C@@H]2O[C@H](CO)[C@H](O)[C@H](O)[C@H]2O)cc1
pKi (lecA; ligand displacement; FP): 5.44

CCCC[C@H](NC(=O)[C@H](CCC(N)=O)NC(=O)[C@H](CO)NC(=O)[C@H](Cc1ccccc1)NC(=O)CCCCCN)C(=O)N[C@@H](CCCBr)B(O)O
pKi (Chymotrypsinogen A; enzyme activity; inhibitor; fluorescence): 6.24

O=[N+]([O-])c1ccc(O[C@@H]2O[C@H](CO)[C@H](O)[C@H](O)[C@H]2O)cc1
pKi (lecA; ligand displacement; FP): 4.57

[N-]=[N+]=NCCCC(=O)Nc1ccc(S[C@@H]2O[C@H](CO)[C@H](O)[C@H](O)[C@H]2O)cc1
pKi (lecA; ligand displacement; FP): 5.40

c1cc2c(cc1C1CCCCC1)c1c3n2CCNC3CCC1 (stereo not shown)
pKi (Amine oxidase [flavin-containing] A (Maoa, Rattus norvegicus, UniProt P21396); enzyme activity; inhibitor; pH 7.5): 5.44

CCCC[C@H](NC(=O)[C@H](CCC(N)=O)NC(=O)[C@H](CO)NC(=O)[C@H](C)NC(=O)CCCCCN)C(=O)N[C@@H](CCCBr)B(O)O
pKi (Chymotrypsinogen A; enzyme activity; inhibitor; fluorescence): 6.78

[N-]=[N+]=NCCC(=O)Nc1ccc(S[C@@H]2O[C@H](CO)[C@H](O)[C@H](O)[C@H]2O)cc1
pKi (lecA; ligand displacement; FP): 5.40

CCCC[C@H](NC(=O)[C@H](CCC(N)=O)NC(=O)[C@H](CO)NC(=O)CCCCCN)C(=O)N[C@@H](Cc1ccccc1)B(O)O
pKi (Chymotrypsinogen A; enzyme activity; inhibitor; fluorescence): 8.42

O=C(CCCCn1cc(CN2CCN(c3cc4c(cc3F)c(=O)c(C(=O)O)cn4C3CC3)CC2)nn1)Nc1ccc(S[C@@H]2O[C@H](CO)[C@H](O)[C@H](O)[C@H]2O)cc1
pKi (lecA; ligand displacement; FP): 5.49

NC(=O)C1=CN([C@@H]2O[C@H](COP(=O)(O)OP(=O)(O)OC[C@H]3O[C@@H](n4cnc5c(N)ncnc54)[C@H](O)[C@@H]3O)[C@@H](O)[C@H]2O)C=CC1
pKi (ADH1 W55R; enzyme activity; inhibitor): 3.24

CCCC[C@H](NC(=O)[C@H](CCCCN)NC(=O)[C@H](CO)NC(=O)[C@H](CO)NC(=O)OCc1ccccc1)C(=O)N[C@@H](CCCBr)B(O)O
pKi (Chymotrypsinogen A; enzyme activity; inhibitor; fluorescence): 6.71

NC(=O)C1=CN([C@@H]2O[C@H](COP(=O)(O)OP(=O)(O)OC[C@H]3O[C@@H](n4cnc5c(N)ncnc54)[C@H](O)[C@@H]3O)[C@@H](O)[C@H]2O)C=CC1
pKi (ADH1 (Saccharomyces cerevisiae, UniProt P00330, H49E); enzyme activity; inhibitor): 4.92
